Source: ChEMBL document CHEMBL1139834, “Synthesis and structure-activity relationships of new benzodioxinic lactones as potential anticancer drugs” (J Med Chem, 2007)
Activity calls are given as the source filed them. The calls are words filed in the database; no cut-off is given here.

Assays:
MDA-MB-231 = experiment: Antitumor activity against human MDA-MB-231 cell line; format: functional
Method in brief: (§1)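 Human tumour cell line panel. GI50 is the concentration giving 50% growth inhibition, averaged over at least two determinations. LC50 is the concentration killing 50% of cells in a […] assay.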

SF-268 = experiment: Antitumor activity against human SF268 cell line; format: functional; method in brief: as §1
MOLT-4 = experiment: Antitumor activity against human MOLT4 cell line; format: functional; method in brief: as §1
SF-295 = experiment: Antitumor activity against human SF295 cell line; format: functional; method in brief: as §1
OVCAR-8 = experiment: Antitumor activity against human OVCAR8 cell line; format: functional; method in brief: as §1
NCI-H460 = experiment: Antitumor activity against human NCI-H460 cell line; format: functional; method in brief: as §1
HL-60 = experiment: Antitumor activity against human HL60 cell line; format: functional; method in brief: as §1
786-0 = experiment: Antitumor activity against human 7860 cell line; format: functional; method in brief: as §1
MDA-N = experiment: Antitumor activity against human MDA-N cell line; format: functional; method in brief: as §1
CCRF-CEM = experiment: Antitumor activity against human CCRF-CEM cell line; format: functional; method in brief: as §1
UACC-62 = experiment: Antitumor activity against human UACC62 cell line; format: functional
Method in brief: (§2)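 Human tumour cell lines from a selected panel. GI50 is the concentration giving 50% growth inhibition, averaged from at least two determinations. LC50 is the concentration killing 50% of cells in a […] assay.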

SNB-75 = experiment: Antitumor activity against human SNB75 cell line; format: functional; settings: read-out: LC50 (the source's name); method in brief: as §2
A549 = experiment: Antitumor activity against human A549 cell line; format: functional; method in brief: as §1
ACHN = experiment: Antitumor activity against human ACHN cell line; format: functional; method in brief: as §1
MCF7 = experiment: Antitumor activity against human MCF7 cell line; format: functional; method in brief: as §1
NCI-H226 = experiment: Antitumor activity against human NCI-H226 cell line; format: functional; method in brief: as §1
RXF 393 = experiment: Antitumor activity against human RXF393 cell line; format: functional; method in brief: as §1
[1] = Effect on DNA sequence recognition assessed by DNase I footprinting assay; format: functional
NCI-H522 = experiment: Antitumor activity against human NCI-H522 cell line; format: functional; method in brief: as §1
HCC 2998 = experiment: Antitumor activity against human HCC2998 cell line; format: functional; settings: read-out: LC50 (the source's name); method in brief: as §1
HCT-116 = experiment: Antitumor activity against human HCT116 cell line; format: functional; method in brief: as §1
CAKI-1 = experiment: Antitumor activity against human CAKI1 cell line; format: functional; method in brief: as §1
TK-10 = experiment: Antitumor activity against human TK10 cell line; format: functional; method in brief: as §2
Malme-3M = experiment: Antitumor activity against human MALME3M cell line; format: functional; method in brief: as §1
A498 = experiment: Antitumor activity against human A498 cell line; format: functional; method in brief: as §1
SK-MEL-28 = experiment: Antitumor activity against human SKMEL28 cell line; format: functional; method in brief: as §1
UACC-257 = experiment: Antitumor activity against human UACC257 cell line; format: functional; method in brief: as §2
HT-29 [2] = experiment: Cytotoxicity against human HT29 cell line; format: cell-based
Method in brief: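 Cells grown at 37 °C under 5% CO2 in medium with 2 mM L-glutamine, penicillin, streptomycin and 20% heat-inactivated horse serum. Drug in DMSO (0.5% final) added to exponentially growing cells seeded at 0.8 × 10^5 cells/mL. Coulter counting in quadruplicate at 48 h (L1210) or 96 h (HT-29). IC50 from probit of % growth inhibition versus log dose; four independent runs in triplicate.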

EKVX = experiment: Antitumor activity against human EKVX cell line; format: functional; method in brief: as §1
LOX IMVI = experiment: Antitumor activity against human LOX IMVI cell line; format: functional; method in brief: as §1
MDA-MB-435 = experiment: Antitumor activity against human MDA-MB-435 cell line; format: functional; method in brief: as §1
Homo sapiens = organism: Homo sapiens; experiment: Inhibition of topoisomerase 2 assessed by DNA cleavage complex formation assay
Method in brief: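 Cleavage complex formed on pYRG plasmid DNA by human topoisomerase II purified from placenta. Linear DNA product quantified by densitometry relative to ellipticine.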

Hs-578T = experiment: Antitumor activity against human HS578T cell line; format: functional; method in brief: as §1
NCI-H23 = experiment: Antitumor activity against human NCI-H23 cell line; format: functional; method in brief: as §1
L1210 = experiment: Cell cycle arrest in mouse L1210 cell line by accumulation at G2/M phase at 5 uM after 24 hrs; format: functional
Method in brief: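 L1210 cells in RPMI 1640 with 2 mM L-glutamine, penicillin, streptomycin and 20% heat-inactivated horse serum, 5% CO2, 37 °C, exposed to several drug concentrations. Cells fixed in 70% ethanol, washed, stained 30 min at room temperature with propidium iodide plus RNAse in PBS, then flow cytometry. Read-out is percentage of cells in each cycle phase after 24 h exposure.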

SK-MEL-5 = experiment: Antitumor activity against human SKMEL5 cell line; format: functional; method in brief: as §1
COLO 205 = experiment: Antitumor activity against human Colo205 cell line; format: functional; method in brief: as §1
NCI-H322M = experiment: Antitumor activity against human NCI-H322M cell line; format: functional; method in brief: as §1
K562 = experiment: Antitumor activity against human K562 cell line; format: functional; method in brief: as §1
HT-29 [3] = experiment: Antitumor activity against human HT29 cell line; format: functional
[4] = Antitumor activity against human IGROVI cell line; format: functional; method in brief: as §1
KM12 = experiment: Antitumor activity against human KM12 cell line; format: functional; method in brief: as §1
HOP-92 = experiment: Antitumor activity against human HOP92 cell line; format: functional; method in brief: as §1
DU-145 = experiment: Antitumor activity against human DU145 cell line; format: functional; method in brief: as §1
NCI/ADR-RES = experiment: Antitumor activity against human NCI/ADRRES cell line; format: functional; method in brief: as §1
SF-539 = experiment: Antitumor activity against human SF539 cell line; format: functional; method in brief: as §1
BT-549 = experiment: Antitumor activity against human BT549 cell line; format: functional; method in brief: as §1
SW-620 = experiment: Antitumor activity against human SW620 cell line; format: functional; method in brief: as §2
[5] = read-out: LC50 (the source's name)

## CCCCc1c2c(c(C)c3c1C(=O)OC3)Oc1ccccc1O2
MDA-MB-231
  GI50: 2340 nM
MDA-MB-231; [5]
  CC50: 100 µM
SF-268
  GI50: 977 nM
SF-268; [5]
  CC50: 100 µM
MOLT-4
  GI50: 447 nM
MOLT-4; [5]
  CC50: 100 µM
SF-295
  GI50: 447 nM
SF-295; [5]
  CC50: 100 µM
OVCAR-8
  GI50: 3.55 µM
OVCAR-8; [5]
  CC50: 100 µM
NCI-H460
  GI50: 372 nM
NCI-H460; [5]
  CC50: 100 µM
HL-60
  GI50: 245 nM
HL-60; [5]
  CC50: 100 µM
786-0
  GI50: 562 nM
786-0; [5]
  CC50: 50 µM
MDA-N
  GI50: 117 nM
MDA-N; [5]
  CC50: 60 µM
CCRF-CEM
  GI50: 501 nM
CCRF-CEM; [5]
  CC50: 100 µM
UACC-62
  GI50: 490 nM
UACC-62; [5]
  CC50: 100 µM
SNB-75
  CC50: 90 µM
A549
  GI50: 603 nM
A549; [5]
  CC50: 70 µM
ACHN
  GI50: 3.72 µM
ACHN; [5]
  CC50: 100 µM
MCF7
  GI50: 1230 nM
MCF7; [5]
  CC50: 100 µM
NCI-H226
  GI50: 1860 nM
NCI-H226; [5]
  CC50: 100 µM
RXF 393
  GI50: 977 nM
RXF 393; [5]
  CC50: 100 µM
[1]
  Activity: inactive
NCI-H522
  GI50: 234 nM
NCI-H522; [5]
  CC50: 100 µM
HCC 2998
  CC50: 40 µM
HCT-116
  GI50: 380 nM
HCT-116; [5]
  CC50: 50 µM
CAKI-1
  GI50: 26.3 µM
CAKI-1; [5]
  CC50: 100 µM
TK-10
  GI50: 1510 nM
TK-10; [5]
  CC50: 100 µM
Malme-3M
  GI50: 447 nM
Malme-3M; [5]
  CC50: 100 µM
A498
  GI50: 776 nM
A498; [5]
  CC50: 100 µM
SK-MEL-28
  GI50: 39.8 µM
SK-MEL-28; [5]
  CC50: 100 µM
UACC-257
  GI50: 302 nM
UACC-257; [5]
  CC50: 100 µM
HT-29 [2]
  IC50: 580 nM
EKVX
  GI50: 2950 nM
EKVX; [5]
  CC50: 100 µM
LOX IMVI
  GI50: 1230 nM
LOX IMVI; [5]
  CC50: 100 µM
MDA-MB-435
  GI50: 158 nM
MDA-MB-435; [5]
  CC50: 40 µM
Homo sapiens
  Activity: inactive
Hs-578T
  GI50: 363 nM
Hs-578T; [5]
  CC50: 100 µM
NCI-H23
  GI50: 2630 nM
NCI-H23; [5]
  CC50: 100 µM
L1210
  Activity: 67%
SK-MEL-5
  GI50: 427 nM
SK-MEL-5; [5]
  CC50: 100 µM
COLO 205
  GI50: 741 nM
COLO 205; [5]
  CC50: 100 µM
NCI-H322M
  GI50: 933 nM
NCI-H322M; [5]
  CC50: 100 µM
K562
  GI50: 380 nM
K562; [5]
  CC50: 100 µM
HT-29 [3]
  GI50: 331 nM
HT-29 [3]; [5]
  CC50: 100 µM
[4]
  GI50: 282 nM
[4]; [5]
  CC50: 10 µM
KM12
  GI50: 490 nM
KM12; [5]
  CC50: 100 µM
HOP-92
  GI50: 5.75 µM
HOP-92; [5]
  CC50: 100 µM
DU-145
  GI50: 1820 nM
DU-145; [5]
  CC50: 100 µM
NCI/ADR-RES
  GI50: 437 nM
NCI/ADR-RES; [5]
  CC50: 100 µM
SF-539
  GI50: 339 nM
SF-539; [5]
  CC50: 10 µM
BT-549
  GI50: 21.4 µM
BT-549; [5]
  CC50: 100 µM
SW-620
  GI50: 525 nM
SW-620; [5]
  CC50: 100 µM
